Assay results from ChEMBL document CHEMBL3739331, “Synthesis and Bioactivities of Kanamycin B-Derived Cationic Amphiphiles” (J Med Chem, 2015).
Values after ≈ are worked out from the molar mass of the structure shown. Active and inactive are the calls of the source. No cut-off for these calls is given here.

Tests used:
[1] = test system: Candida albicans; test: Antifungal activity against azole-resistant Candida albicans ATCC 64124 assessed as cell membrane permeabilization at twice the MIC after 1 hr by propidium iodide-staining based fluorescence microscopic analysis (reference value: <2%); assay type: functional
[2] = test system: Candida albicans; test: Antifungal activity against azole-resistant Candida albicans ATCC 64124 after 48 hrs in presence of posaconazole by checkerboard microdilution assay; assay type: functional; settings: ATCC 64124, 48 h
Summary of the method: (§1)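 Checkerboard combinations of the aminoglycoside amphiphile with posaconazole against yeast strains, run in duplicate. Each agent's MIC is taken alone and in combination. The fractional inhibitory concentration index (FICI) is calculated to classify the interaction.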

[3] = Activity of AAC(3)-4 (unknown origin) assessed as compound acetylation activity by Ellman's method
[4] = test system: Candida albicans; test: Antifungal activity against azole-resistant Candida albicans ATCC 90819 after 48 hrs by microbroth dilution method; assay type: functional; settings: ATCC 90819, 48 h
Summary of the method: (§2)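 Yeast MIC by broth microdilution, run in duplicate. The aminoglycoside compounds are read as MIC-0 (complete inhibition). Azoles are read as MIC-2 (50% inhibition).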

[5] = Hemolytic activity against mouse RBC at 500 ug/ml after 60 mins; assay type: ADME, cell-based, Erythrocyte; settings: red blood cells, read-out: Activity
[6] = test system: Candida albicans; test: Antifungal activity against azole-resistant Candida albicans ATCC 64124 after 48 hrs by microbroth dilution method; assay type: functional; settings: ATCC 64124, 48 h; summary of the method: as §2
[7] = Hemolytic activity against mouse RBC at 7.8 ug/ml after 60 mins; assay type: ADME, cell-based, Erythrocyte; settings: red blood cells, read-out: Activity
[8] = test system: Candida albicans; test: Antifungal activity against azole-resistant Candida albicans MYA-1003 after 48 hrs in presence of posaconazole by checkerboard microdilution assay; assay type: functional; settings: MYA-1003, 48 h; summary of the method: as §1
[9] = Activity of Mycobacterium tuberculosis AAC(2')-1c/AAC(3)-4 (unknown origin)/Serratia marcescens AAC(6')-2d (unknown origin) assessed as compound conversion to 3'-monoacetylated product incubated for 20 hrs by TLC analysis
[10] = test system: Candida albicans; test: Antifungal activity against azole-resistant Candida albicans ATCC 90819 after 48 hrs in presence of posaconazole by checkerboard microdilution assay; assay type: functional; settings: ATCC 90819, 48 h; summary of the method: as §1
[11] = test system: Bacillus subtilis; test: Antibacterial activity against Bacillus subtilis 168 by microdilution method; assay type: functional; settings: subsp. subtilis str. 168
Summary of the method: (§3)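 Broth microdilution MIC against the named bacterial strain, reported in μg/mL; each determination run at least in duplicate.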

[12] = test system: Pseudomonas aeruginosa; test: Antibacterial activity against Pseudomonas aeruginosa ATCC 27853 by microdilution method; assay type: functional; summary of the method: as §3
[13] = test system: Candida albicans; test: Antifungal activity against azole-resistant Candida albicans ATCC 64124 assessed as cell death after 12 hrs by time-kill assay; assay type: functional, organism-based
Summary of the method: (§4)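 Time-kill assay on C. albicans ATCC 64124 cultures exposed to test compound at 1/2 MIC, MIC and higher concentrations. Amphotericin B at 1 μg/mL and a no-drug culture serve as controls. CFU are counted at intervals over 24 h.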

[14] = test system: A549; test: Cytotoxicity against human A549 cells after 24 hrs by resazurin assay; assay type: cell-based; settings: Homo sapiens, A549, 24 h
[15] = test system: Candida albicans; test: Antifungal activity against azole-resistant Candida albicans MYA-1003 after 48 hrs by microbroth dilution method; assay type: functional; settings: MYA-1003, 48 h; summary of the method: as §2
[16] = test system: Enterobacter cloacae; test: Antibacterial activity against Enterobacter cloacae ATCC 13047 by microdilution method; assay type: functional; summary of the method: as §3
[17] = test system: Staphylococcus aureus; test: Antibacterial activity against Staphylococcus aureus NRS382 (USA 100) by microdilution method; assay type: functional; summary of the method: as §3
[18] = Activity of AAC(6')-1e/APH(2'')-1a (unknown origin) assessed as compound acetylation activity by Ellman's method
[19] = test system: Staphylococcus epidermidis; test: Antibacterial activity against Staphylococcus epidermidis ATCC 12228 by microdilution method; assay type: functional; summary of the method: as §3
[20] = test system: Salmonella enterica; test: Antibacterial activity against Salmonella enterica ATCC 14028 by microdilution method; assay type: functional; summary of the method: as §3
[21] = test system: Klebsiella pneumoniae; test: Antibacterial activity against Klebsiella pneumoniae ATCC 27736 by microdilution method; assay type: functional; summary of the method: as §3
[22] = test system: Staphylococcus aureus; test: Antibacterial activity against methicillin-resistant Staphylococcus aureus by microdilution method; assay type: functional
Summary of the method: (§5)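 Broth microdilution MIC, in μg/mL, against a panel of Gram-positive and Gram-negative strains. Run at least in duplicate.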

[23] = test system: Candida albicans; test: Antifungal activity against azole-resistant Candida albicans ATCC 64124 at MIC measured after 6 hrs by time-kill assay; assay type: functional; summary of the method: as §4
[24] = test system: Mycobacterium tuberculosis; test: Activity of Mycobacterium tuberculosis Eis assessed as compound acetylation activity by Ellman's method
[25] = test system: Mycobacterium tuberculosis; test: Activity of Mycobacterium tuberculosis AAC(2')-1c assessed as compound acetylation activity by Ellman's method
[26] = test system: Candida albicans; test: Antifungal activity against azole-resistant Candida albicans ATCC 64124 assessed as cell membrane permeabilization at 1 times MIC after 1 hr by propidium iodide-staining based fluorescence microscopic analysis (reference value: <2%); assay type: functional
[27] = test system: Candida albicans; test: Antifungal activity against azole-resistant Candida albicans MYA-1237 after 48 hrs in presence of posaconazole by checkerboard microdilution assay; assay type: functional; settings: MYA-1237, 48 h; summary of the method: as §1
[28] = test system: Escherichia coli; test: Antibacterial activity against Escherichia coli MC1061 by microdilution method; assay type: functional; summary of the method: as §5
[29] = test system: Serratia marcescens; test: Activity of Serratia marcescens AAC(6')-2d assessed as compound acetylation activity by Ellman's method
[30] = test system: Bacillus subtilis subsp. subtilis str. 168; test: Activity of Bacillus subtilis 168 APH(2'')-1a assessed as compound phosphorylation activity by Ellman's method
[31] = test system: Staphylococcus aureus; test: Antibacterial activity against Staphylococcus aureus NRS383 (USA 200) by microdilution method; assay type: functional; summary of the method: as §3
[32] = Activity of AAC(3)-4 (unknown origin)/Serratia marcescens AAC(6')-2d assessed as compound conversion to 3'-acetylated product incubated for 20 hrs by TLC analysis
[33] = test system: Candida albicans; test: Antifungal activity against azole-resistant Candida albicans ATCC 10231 after 48 hrs in presence of posaconazole by checkerboard microdilution assay; assay type: functional; settings: ATCC 10231, 48 h; summary of the method: as §1
[34] = test system: Candida albicans; test: Antifungal activity against azole-susceptible Candida albicans ATCC MYA-2876 after 48 hrs by microbroth dilution method; assay type: functional; settings: ATCC MYA-2876, 48 h; summary of the method: as §2
[35] = Activity of Mycobacterium tuberculosis AAC(2')-1c/Serratia marcescens AAC(6')-2d assessed as compound conversion to 6'-monoacetylated product incubated for 20 hrs by TLC analysis
[36] = Cytotoxicity against human BEAS2B cells after 24 hrs by resazurin assay; assay type: cell-based, BEAS-2B; settings: Homo sapiens, BEAS-2B
[37] = test system: Candida albicans; test: Antifungal activity against azole-resistant Candida albicans MYA-1237 after 48 hrs by microbroth dilution method; assay type: functional; settings: MYA-1237, 48 h; summary of the method: as §2
[38] = test system: Aspergillus nidulans; test: Antifungal activity against Aspergillus nidulans ATCC 38163 after 48 hrs by microbroth dilution method; assay type: functional; settings: ATCC 38163, 48 h
Summary of the method: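 Filamentous fungus MIC by broth microdilution, run in duplicate. All compounds are read as MIC-0 (complete inhibition).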

[39] = test system: Acinetobacter baumannii; test: Antibacterial activity against Acinetobacter baumannii ATCC 19606 by microdilution method; assay type: functional; summary of the method: as §3
[40] = Activity of Mycobacterium tuberculosis AAC(2')-1c/AAC(3)-4 (unknown origin) assessed as compound conversion to 3'-acetylated product incubated for 20 hrs by TLC analysis
[41] = test system: Candida albicans; test: Antifungal activity against azole-susceptible Candida albicans ATCC MYA-2310 after 48 hrs by microbroth dilution method; assay type: functional; settings: ATCC MYA-2310, 48 h; summary of the method: as §2
[42] = test system: Staphylococcus aureus; test: Antibacterial activity against Staphylococcus aureus NRS385 (USA 300) by microdilution method; assay type: functional; summary of the method: as §5
[43] = test system: Candida albicans; test: Antifungal activity against azole-susceptible Candida albicans ATCC MYA-2876 after 48 hrs in presence of posaconazole by checkerboard microdilution assay; assay type: functional; settings: ATCC MYA-2876, 48 h; summary of the method: as §1
[44] = test system: Listeria monocytogenes; test: Antibacterial activity against Listeria monocytogenes ATCC 19115 by microdilution method; assay type: functional; summary of the method: as §3
[45] = test system: Candida albicans; test: Antifungal activity against azole-susceptible Candida albicans ATCC MYA-2310 after 48 hrs in presence of posaconazole by checkerboard microdilution assay; assay type: functional; settings: ATCC MYA-2310, 48 h; summary of the method: as §1
[46] = test system: Candida albicans; test: Antifungal activity against azole-resistant Candida albicans ATCC 64124 at sub-MIC measured over 24 hrs by time-kill assay; assay type: functional, organism-based; summary of the method: as §4
[47] = test system: Candida albicans; test: Antifungal activity against azole-resistant Candida albicans ATCC 10231 after 48 hrs by microbroth dilution method; assay type: functional; settings: ATCC 10231, 48 h; summary of the method: as §2

CCCCCCCCCCCCCCSC[C@@H]1O[C@@H](O[C@@H]2[C@@H](O)[C@H](O[C@@H]3O[C@@H](CN)[C@H](O)[C@@H](O)[C@@H]3N)[C@@H](N)C[C@H]2N)[C@@H](O)[C@H](N)[C@H]1O (stereo in doubt)
Activity [1]: 49% | MIC [2]: 1 µg/mL | Activity [3]: inactive | MIC [4]: 15.6 µg/mL (≈ 22.4 µM) | hemolysis at 1 h, 500 ug/ml [5]: 73% | MIC [6]: 7.8 µg/mL (≈ 11.2 µM) | hemolysis at 1 h, 7.8 ug/ml [7]: 15% | MIC [8]: 2 µg/mL | Activity [9]: Active | MIC [10]: 1 µg/mL | MIC [11]: > 128 µg/mL | MIC [12]: 64 µg/mL (≈ 92 µM) | Activity [13]: Active | IC50 [14]: > 62.5 µg/mL | MIC [15]: 7.8 µg/mL (≈ 11.2 µM) | MIC [16]: 128 µg/mL (≈ 184 µM) | MIC [17]: 32 µg/mL (≈ 46 µM) | Activity [18]: inactive | MIC [19]: > 128 µg/mL | MIC [20]: 32 µg/mL (≈ 46 µM) | MIC [21]: > 128 µg/mL | MIC [22]: 32 µg/mL (≈ 46 µM) | LCK [23]: >=2 | Activity [24]: inactive | Activity [25]: inactive | Activity [26]: 84% | MIC [27]: 1 µg/mL | MIC [28]: > 128 µg/mL | Activity [29]: inactive | Activity [30]: inactive | MIC [31]: 8 µg/mL (≈ 11.5 µM) | Activity [32]: Active | MIC [33]: 4 µg/mL | MIC [34]: 7.8 µg/mL (≈ 11.2 µM) | Activity [35]: Active | IC50 [36]: > 62.5 µg/mL | MIC [37]: 7.8 µg/mL (≈ 11.2 µM) | MIC [38]: ≤ 1.95 µg/mL | MIC [39]: > 128 µg/mL | Activity [40]: Active | MIC [41]: 7.8 µg/mL (≈ 11.2 µM) | MIC [42]: 16 µg/mL (≈ 23 µM) | MIC [43]: 1 µg/mL | MIC [44]: 0.5 µg/mL (≈ 0.718 µM) | MIC [45]: 1 µg/mL | Activity [46]: Active | MIC [47]: 7.8 µg/mL (≈ 11.2 µM)
